The source made the active and inactive calls. The rule behind the calls is not given here.
Key:
K562 [1] = assay: Induction of cell cycle arrest in human K562 cells assessed as increase in accumulation at G0/G1 phase at 60 uM after 24 hrs by flow cytometric analysis; type: functional, cell-based
How it was run: (§1)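 K562 myeloblastic leukemia cells cultured 24 h with compound at 20, 40 or 60 µM, or untreated. Cells washed in ice-cold PBS and resuspended at 10⁶/mL in hypotonic propidium iodide (50 µg/mL) with 0.03% Nonidet P-40 in 0.1% sodium citrate. After 30 min, DNA content read by flow cytometry; sub-G0/G1, G0/G1, S and G2/M fractions scored.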

[2] = Cytotoxicity in HFF cells after 72 hrs by trypan blue exclusion assay; type: cell-based; settings: human
How it was run: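 Human normal fibroblasts, 2 × 10⁵ per well, seeded in RPMI 1640 with 10% fetal calf serum plus penicillin and streptomycin at 37 °C under CO₂. Compound added after 24 h. Living cells counted at 72 h by trypan blue exclusion, expressed as percent of control proliferation; GI50 derived.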

K562 [3] = assay: Induction of cell cycle arrest in human K562 cells assessed as decrease in accumulation at G2/M phase at 40 uM after 24 hrs by flow cytometric analysis; type: functional, cell-based; how it was run: as §1
K562 [4] = assay: Induction of cell cycle arrest in human K562 cells assessed as decrease in accumulation at S phase at 40 uM after 24 hrs by flow cytometric analysis; type: functional, cell-based; how it was run: as §1

Question: What does the source list for `Nc1nn(C(=O)Nc2ccc(Cc3ccccc3)cc2)c2ccc(Cl)cc12`?
Answer: Activity (K562 [1]): Active; GI50 at 72 h [2]: 36 µM; Activity (K562 [3]): Active; Activity (K562 [4]): Active

— ChEMBL document CHEMBL1649392, “Synthesis of substituted 3-amino-N-phenyl-1H-indazole-1-carboxamides endowed with antiproliferative activity” (Eur J Med Chem, 2011)
